Results on 21 molecules are retold here after ChEMBL document CHEMBL3259692, “Inhibition of biofilm formation by conformationally constrained indole-based analogues of the marine alkaloid oroidin” (2014).

The subject of experiment [1] is Staphylococcus aureus. Description: Antimicrobial activity against methicillin-resistant Staphylococcus aureus 25762 assessed as biofilm formation at 100 uM after 48 hrs by crystal violet staining-based spectrophotometry relative to control. It counts as functional.
In experiment [2] the test system is Streptococcus mutans. Description: Antimicrobial activity against Streptococcus mutans 240 assessed as biofilm formation at 100 uM after 48 hrs by crystal violet staining-based spectrophotometry relative to control. It counts as functional. Put shortly: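 Single-concentration screen in a modified biofilm-formation assay. Compound at 100 µM. Biofilm formed is expressed as a percentage of the negative control. Values are the mean of three independent experiments.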

For a further experiment, the system named is Pseudomonas aeruginosa. The experiment can be described thus: Antimicrobial activity against Pseudomonas aeruginosa 6121 assessed as inhibition of biofilm formation after 24 hrs by crystal violet staining-based spectrophotometry. The format is functional, organism-based.
For experiment [3], the system named is Staphylococcus aureus. Description: Antimicrobial activity against methicillin-resistant Staphylococcus aureus 25762 assessed as inhibition of biofilm formation after 48 hrs by crystal violet staining-based spectrophotometry. It counts as functional.
The subject of experiment [4] is Streptococcus mutans. Description: Antimicrobial activity against Streptococcus mutans 240 assessed as inhibition of biofilm formation after 48 hrs by crystal violet staining-based spectrophotometry. It counts as functional.

Calls of active or inactive are those of the source. The rule behind the calls is not given here.

As for `Cl.Nc1nc(-c2cccc(NC(=O)c3cc4cc(F)ccc4[nH]3)c2)c[nH]1`, the result in the experiment with Staphylococcus aureus [1] was inactive. For the same molecule, the Activity in the experiment with Streptococcus mutans [2] was found to be 8.7%. The inhibition entry in the experiment with Pseudomonas aeruginosa is “inactive”.

With `Cl.Nc1nc(-c2ccc(NC(=O)c3cc4ccccc4[nH]3)cc2)c[nH]1`, the Activity came out at 11.1% with Staphylococcus aureus [1] and 8.1% with Streptococcus mutans [2]. The figures for the MBIC50 in the experiment with Staphylococcus aureus [3] and in the experiment with Streptococcus mutans [4] were 90 µM and 60 µM, respectively. Moreover, the inhibition entry in the experiment with Pseudomonas aeruginosa is “inactive”.

As to `Nc1ncc(/C=C/CNC(=O)c2cc(Br)c(Br)[nH]2)[nH]1` [OROIDIN], the outcome with Staphylococcus aureus [1] was inactive. In addition, the Activity with Streptococcus mutans [2] was found to be 18%.

Regarding `Nc1ccc2[nH]c(C(=O)Nc3cccc(-c4c[nH]c(N)n4)c3)cc2c1`, the result in the experiment with Staphylococcus aureus [1] and with Streptococcus mutans [2] was inactive. In the experiment on Pseudomonas aeruginosa, the inhibition entry is “inactive”.

Take `Cl.Nc1nc(-c2cccc(NC(=O)c3cc4cc(Cl)ccc4[nH]3)c2)c[nH]1`: the results for the Activity in the experiment on Staphylococcus aureus [1] and with Streptococcus mutans [2] were 44% and 6.8%, respectively. Besides, in the experiment with Pseudomonas aeruginosa, the inhibition result was “inactive”.

In the case of `COc1ccc2[nH]c(C(=O)Nc3cccc(-c4c[nH]c(N)n4)c3)cc2c1.Cl`, the outcome with Staphylococcus aureus [1] was inactive. Also, in the experiment with Streptococcus mutans [2], the Activity is 10.5%. Besides, the inhibition entry in the experiment with Pseudomonas aeruginosa is “inactive”.

`Nc1nc(/C=C/CNC(=O)c2cc3ccccc3[nH]2)c[nH]1`: the outcome in the experiment with Staphylococcus aureus [1] and in the experiment on Streptococcus mutans [2] was inactive. Besides, the inhibition entry in the experiment with Pseudomonas aeruginosa was “inactive”.

For the molecule `Cl.Nc1nc(-c2cccc(NC(=O)c3cc4cc([N+](=O)[O-])ccc4[nH]3)c2)c[nH]1`, the outcome in the experiment with Staphylococcus aureus [1] was inactive. Also, the Activity with Streptococcus mutans [2] was 33.3%. In addition, the inhibition result in the experiment on Pseudomonas aeruginosa is “inactive”.

As to `Cl.Nc1nc(-c2cccc(NC(=O)c3cc4cc(O)ccc4[nH]3)c2)c[nH]1`, the outcome with Staphylococcus aureus [1] was inactive. For the same molecule, the Activity with Streptococcus mutans [2] came out at 53.4%. The inhibition entry with Pseudomonas aeruginosa was “inactive”.

In the case of `Cl.Nc1nc(-c2cccc(NC(=O)c3cc4cc(OCc5ccccc5)ccc4[nH]3)c2)c[nH]1`, the Activity was determined as 31.4% in the experiment with Staphylococcus aureus [1] and 8.2% in the experiment with Streptococcus mutans [2]. The inhibition entry in the experiment with Pseudomonas aeruginosa was “inactive”.

In the case of `Cl.Nc1nc(-c2cccc(NC(=O)c3cc4sccc4[nH]3)c2)c[nH]1`, the Activity in the experiment with Staphylococcus aureus [1] was determined as 23%; with Streptococcus mutans [2], 10.1%. Moreover, the MBIC50 came out at 90 µM in the experiment on Staphylococcus aureus [3] and 60 µM in the experiment on Streptococcus mutans [4]. Moreover, the inhibition result in the experiment on Pseudomonas aeruginosa was “inactive”.

For the molecule `Cl.Nc1nc(-c2cccc(NC(=O)c3c[nH]c4ccccc34)c2)c[nH]1`, in the experiment with Staphylococcus aureus [1], the result was inactive. Further, in the experiment with Streptococcus mutans [2], the Activity came to 23.9%. The inhibition entry with Pseudomonas aeruginosa was “inactive”.

As for `Nc1nc(/C=C/CNC(=O)c2cc3cc(F)ccc3[nH]2)c[nH]1`, the results for the Activity with Staphylococcus aureus [1] and in the experiment on Streptococcus mutans [2] were 8.1% and 18.7%, respectively. For the same molecule, the MBIC50 in the experiment on Staphylococcus aureus [3] and in the experiment with Streptococcus mutans [4] was 60 µM each time. Moreover, the inhibition result in the experiment on Pseudomonas aeruginosa is “inactive”.

On to `CNc1nc(-c2cccc(NC(=O)c3cc4ccccc4[nH]3)c2)c[nH]1.Cl`, for which the results for the Activity with Staphylococcus aureus [1] and in the experiment on Streptococcus mutans [2] were 19.1% and 8.8%, respectively. Also, the MBIC50 with Staphylococcus aureus [3] was 70 µM; with Streptococcus mutans [4] it was 80 µM. Also, the inhibition result in the experiment on Pseudomonas aeruginosa was “inactive”.

As for `Cl.Nc1nc(-c2cccc(NC(=O)c3cc4ccccc4[nH]3)c2)c[nH]1`, the Activity is 13.9% in the experiment with Staphylococcus aureus [1] and 14.2% with Streptococcus mutans [2]. For the same molecule, the inhibition entry in the experiment on Pseudomonas aeruginosa was “inactive”.

As for `CC(C)(C)OC(=O)n1cc(-c2cccc(NC(=O)c3cc4cc(OC(F)(F)F)ccc4[nH]3)c2)nc1N`, the outcome in the experiment on Staphylococcus aureus [1] and in the experiment on Streptococcus mutans [2] was inactive. Further, the inhibition result in the experiment with Pseudomonas aeruginosa is “inactive”.

`CC(C)(C)OC(=O)n1cc(-c2cccc(NC(=O)c3cc4cc(N)ccc4[nH]3)c2)nc1N`: the result in the experiment with Staphylococcus aureus [1] and in the experiment on Streptococcus mutans [2] was inactive. Moreover, the inhibition result in the experiment with Pseudomonas aeruginosa was “inactive”.

On to `Cl.Nc1nc(-c2ccc(NC(=O)c3cc4cc(F)ccc4[nH]3)cc2)c[nH]1`, for which the Activity was found to be 10.9% with Staphylococcus aureus [1] and 3.9% in the experiment with Streptococcus mutans [2]. In addition, the MBIC50 in the experiment with Staphylococcus aureus [3] is 60 µM; in the experiment on Streptococcus mutans [4], 50 µM. The inhibition entry in the experiment with Pseudomonas aeruginosa is “inactive”.

As to `Cl.Nc1nc(-c2ccc(NC(=O)c3cc4cc(Cl)ccc4[nH]3)cc2)c[nH]1`, the result in the experiment with Staphylococcus aureus [1] was inactive. Besides, the Activity in the experiment on Streptococcus mutans [2] is 38.2%. Besides, in the experiment on Pseudomonas aeruginosa, the inhibition entry was “inactive”.

Turning to `CC(C)(C)OC(=O)n1cc(-c2cccc(NC(=O)c3cc4cc(O)ccc4[nH]3)c2)nc1N`, the result in the experiment with Staphylococcus aureus [1] was inactive. In addition, the Activity in the experiment on Streptococcus mutans [2] was found to be 57.6%. In addition, in the experiment on Pseudomonas aeruginosa, the inhibition result is “inactive”.

On to `CC(C)(C)OC(=O)n1cc(-c2cccc(NC(=O)c3cc4ccccc4[nH]3)c2)nc1N`, for which the outcome in the experiment with Staphylococcus aureus [1] was inactive. Further, the Activity with Streptococcus mutans [2] is recorded as 30.6%. Moreover, the inhibition result with Pseudomonas aeruginosa is “inactive”.
